Data published in ChEMBL document CHEMBL5661984, “Allosteric ligands for the pharmacologically dark receptors GPR68 and GPR65” (Nature, 2015).
Activity calls are given as the source filed them.

Tests used:
[1] = Binding affinity to GPR68 H269F mutant expressed in human HEK293T cells assessed as cAMP production in presence of H+ proton by Split-luciferase based luminescence counter analysis; conditions: condition central nervous system disease
Summary of the method: (§1)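 Proton concentration-response of GPR68 (wild type or E160A/K/Q, R189L/M, H269F mutants) in transiently transfected HEK293-T cells. Read-out: GloSensor cAMP, with luciferin loading 90 min at 37°C at pH 8.4. Run with and without increasing modulator concentrations; 20 min at room temperature before luminescence. Proton KA fixed to the proton EC50 without modulator. KB, τA, α, β fitted globally with an operational allosteric model. n=4.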

[2] = target: T1, G-protein coupled receptor 68 (Homo sapiens, UniProt Q15743); assay: Positive allosteric modulator activity at GPR68 expressed in human HEK293T cells assessed as proton-mediated calcium release at 10 uM incubated for 10 mins by Fluo-4 Direct calcium dye based FLIPR assay (reference value: 1.30 %); type: functional, cell-based
[3] = Toxicity in C57BL/6 mouse assessed as decreased contextual memory retrieval; conditions: in vivo
Summary of the method: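 Fear conditioning in wild-type and GPR68 KO C57BL/6J congenic mice. Training was 8 min: 3 pairings of a 30-s, 90 dB, 5 kHz tone with a 2-s, 0.6 mA foot shock. Context freezing scored at 24 h over 5 min; cue test at 48 h over 6 min. Freezing defined as no movement for 0.5 s. Compound 10 mg/kg in 10% Tween 80 or saline, 30 min before training. n=6–8 per group. Two-way ANOVA with Bonferroni post-hoc test.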

[4] = Positive allosteric modulator activity at GPR68 E160Q mutant expressed in human HEK293T cells assessed as cAMP production in presence of H+ proton by Split-luciferase based luminescence counter analysis (reference value: 17.0+/-1.5 %); conditions: HEK-293T, condition central nervous system disease; summary of the method: as §1
[5] = target: C-X-C chemokine receptor type 4 (Homo sapiens) (UniProt P61073); assay: Antagonist activity against CXCR4 receptor (unknown origin) transfected in human HEK293T cells at 10 uM incubated for 15 mins in presence of AMD3100 by luminescence counter analysis; type: functional, cell-based
Summary of the method: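 HEK293-T cells transiently transfected with CXCR4 and the GloSensor cAMP reporter, plated in DMEM with 1% dialyzed FBS. Test compound at 10 μM in 20 mM HEPES/HBSS, pH 7.4, 15 min at room temperature. Agonist mode: luciferin (4 mM final) plus 200 nM isoproterenol added, 20 min. Antagonist mode: compound 10 min, then reference agonist at EC80 for 10 min, then luciferin/isoproterenol. Luminescence read. CXCL12 (1 or 3 μM) is the agonist control and AMD3100 (10 μM) the antagonist control. n=2.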

[6] = Positive allosteric modulator activity at GPR68 R189L mutant transfected in human HEK293T cells assessed as proton-mediated calcium release at 10 uM incubated for 10 mins by Fluo-4 Direct calcium dye based FLIPR assay (reference value: 1.42 +/- 0.01 %); conditions: HEK-293T, condition central nervous system disease
[7] = Binding affinity to GPR68 E160K mutant expressed in human HEK293T cells assessed as cAMP production in presence of H+ proton by Split-luciferase based luminescence counter analysis; conditions: condition central nervous system disease; summary of the method: as §1
[8] = target: 5-hydroxytryptamine receptor 2B (Homo sapiens, UniProt P41595); assay: Antagonist activity against 5-HT2B […] receptor (unknown origin) transfected in human HEK293T cells assessed as inhibition constant incubated for 15 mins by luminescence counter analysis; type: functional, cell-based
Adenosine receptor A2a = Adenosine receptor A2a (Homo sapiens, UniProt P29274); assay: Antagonist activity against A2A adenosine receptor (unknown origin) transfected in human HEK293T cells assessed as inhibition constant […] by luminescence counter analysis; type: functional, cell-based
[9] = Positive allosteric modulator activity at GPR68 E160K mutant transfected in human HEK293T cells assessed as proton-mediated calcium release at 10 uM incubated for 10 mins by Fluo-4 Direct calcium dye based FLIPR assay (reference value: 1.38 +/- 0.01 %); conditions: HEK-293T, condition central nervous system disease
[10] = Positive allosteric modulator activity at GPR68 E160K mutant expressed in human HEK293T cells assessed as cAMP production in presence of H+ proton by Split-luciferase based luminescence counter analysis (reference value: 24.6+/-2.7 %); conditions: HEK-293T, condition central nervous system disease; summary of the method: as §1
[11] = Positive allosteric modulator activity at GPR68 E160K mutant expressed in human HEK293T cells assessed as cAMP production in presence of H+ proton by Split-luciferase based luminescence counter analysis (reference value: 6.70+/-0.08); type: cell-based; conditions: HEK-293T; summary of the method: as §1
[12] = Binding affinity to GPR68 E160A mutant expressed in human HEK293T cells assessed as cAMP production in presence of H+ proton by Split-luciferase based luminescence counter analysis; conditions: condition central nervous system disease; summary of the method: as §1
[13] = Binding affinity to GPR68 E160Q mutant expressed in human HEK293T cells assessed as cAMP production in presence of H+ proton by Split-luciferase based luminescence counter analysis; conditions: condition central nervous system disease; summary of the method: as §1
[14] = Positive allosteric modulator activity at GPR68 R189M mutant expressed in human HEK293T cells assessed as cAMP production in presence of H+ proton by Split-luciferase based luminescence counter analysis (reference value: 3.7 %); conditions: HEK-293T, condition central nervous system disease; summary of the method: as §1
[15] = Positive allosteric modulator activity at GPR68 R189L mutant expressed in human HEK293T cells assessed as cAMP production in presence of H+ proton by Split-luciferase based luminescence counter analysis (reference value: 1.4 %); conditions: HEK-293T, condition central nervous system disease; summary of the method: as §1
[16] = target: T1, G-protein coupled receptor 68; assay: Positive allosteric modulator activity at HA-tagged GPR68 expressed in human HEK293T cells assessed as activation of p42/p44 MAP kinase at pH 7.4 by immunoblotting analysis; type: cell-based; conditions: filed as positive allosteric modulator
Summary of the method: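 HEK293 cells stably expressing N-terminal HA-tagged human GPR68 (vector-only line as control), selected with 250 μg/ml G418. Confluent cells were switched to Hams-F12 at pH 8.0 or 7.4 for 1 h, then given vehicle or 50 μM compound for 10 min. Lysate immunoblots were probed for HA, total VASP, p-p42/p44 and β-actin, read with infrared-fluorophore secondaries.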

T1 sequence (Q15743 whole entry): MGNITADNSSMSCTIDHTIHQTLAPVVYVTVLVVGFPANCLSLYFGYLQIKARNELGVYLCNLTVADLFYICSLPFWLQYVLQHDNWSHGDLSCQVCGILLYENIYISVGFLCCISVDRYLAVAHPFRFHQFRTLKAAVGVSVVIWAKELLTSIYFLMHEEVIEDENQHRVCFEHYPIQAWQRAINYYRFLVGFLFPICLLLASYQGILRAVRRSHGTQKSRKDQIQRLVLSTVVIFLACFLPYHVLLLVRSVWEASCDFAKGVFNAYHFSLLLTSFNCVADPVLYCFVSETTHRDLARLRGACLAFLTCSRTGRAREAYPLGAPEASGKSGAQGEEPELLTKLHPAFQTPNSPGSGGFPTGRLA
C-X-C chemokine receptor type 4 (Homo sapiens), sequence (P61073 whole entry): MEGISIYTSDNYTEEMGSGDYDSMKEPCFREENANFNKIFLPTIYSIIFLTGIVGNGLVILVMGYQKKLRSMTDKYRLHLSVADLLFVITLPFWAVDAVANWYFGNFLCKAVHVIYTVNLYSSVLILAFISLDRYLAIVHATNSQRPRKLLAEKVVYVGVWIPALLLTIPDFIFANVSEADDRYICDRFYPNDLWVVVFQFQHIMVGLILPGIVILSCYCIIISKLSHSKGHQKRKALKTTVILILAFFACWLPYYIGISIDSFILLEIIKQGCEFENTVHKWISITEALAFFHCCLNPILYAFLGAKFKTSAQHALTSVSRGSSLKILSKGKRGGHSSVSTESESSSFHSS
Adenosine receptor A2a, sequence (P29274 whole entry): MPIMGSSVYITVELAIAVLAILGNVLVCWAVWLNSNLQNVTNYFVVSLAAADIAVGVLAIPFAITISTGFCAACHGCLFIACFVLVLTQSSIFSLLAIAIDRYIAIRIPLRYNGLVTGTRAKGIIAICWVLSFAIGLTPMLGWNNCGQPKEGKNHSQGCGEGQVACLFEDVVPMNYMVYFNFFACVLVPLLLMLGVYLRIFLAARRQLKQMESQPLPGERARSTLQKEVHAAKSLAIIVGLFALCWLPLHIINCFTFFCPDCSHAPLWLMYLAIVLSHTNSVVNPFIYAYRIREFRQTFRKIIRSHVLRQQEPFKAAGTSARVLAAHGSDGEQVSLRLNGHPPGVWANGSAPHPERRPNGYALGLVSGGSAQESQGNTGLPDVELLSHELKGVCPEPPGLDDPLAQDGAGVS
5-hydroxytryptamine receptor 2B, sequence (P41595 whole entry): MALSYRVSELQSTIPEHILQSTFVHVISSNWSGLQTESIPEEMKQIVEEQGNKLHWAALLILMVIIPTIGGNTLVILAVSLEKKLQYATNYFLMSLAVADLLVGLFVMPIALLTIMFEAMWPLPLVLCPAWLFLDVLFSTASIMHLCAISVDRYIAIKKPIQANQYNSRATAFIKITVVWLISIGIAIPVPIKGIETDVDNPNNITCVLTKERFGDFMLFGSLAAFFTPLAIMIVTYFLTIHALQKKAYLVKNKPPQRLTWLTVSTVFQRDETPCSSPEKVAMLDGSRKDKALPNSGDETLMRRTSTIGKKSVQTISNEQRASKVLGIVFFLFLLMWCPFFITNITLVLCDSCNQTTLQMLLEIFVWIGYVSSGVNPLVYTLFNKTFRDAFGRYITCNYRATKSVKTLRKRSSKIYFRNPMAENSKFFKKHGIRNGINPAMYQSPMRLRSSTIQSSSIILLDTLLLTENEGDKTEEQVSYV

**Q.** What does the source list for `Nc1nc(NCc2ccccc2)nc(-c2ccccc2CO)n1` [Ogerin]?
**A.** pKb [1]: 4.33; Emax [2]: 1.07%; Activity [3]: Toxic; Emax [4]: 27.5%; Activity [5]: inactive; Emax at 10 µM [6]: 1.35%; pKb [7]: 4.98; Ki [8]: 736 nM; Ki (Adenosine receptor A2a): 220 nM; Emax at 10 µM [9]: 1.12%; Emax [10]: 42.6%; EC50 [11]: 77.6 nM; pKb [12]: 4.67; pKb [13]: 4.9; Emax [14]: 10%; Emax [15]: 5.3%; Activity [16]: Active
